Reference: ChEMBL document CHEMBL4196022, “Alkynyl-containing phenylthiazoles: Systemically active antibacterial agents effective against methicillin-resistant Staphylococcus aureus (MRSA)” (Eur J Med Chem, 2018)
Converted amounts (≈) assume the structure as drawn. The source made the active and inactive calls. The rule behind the calls is not given here.

Legend:
Staphylococcus aureus [1] = assay: Bactericidal activity against methicillin resistant Staphylococcus aureus NRS123 (USA400) up to 18 hrs by broth microdilution assay; assay type: functional; conditions: read-out: MBC99.9
Mus musculus [2] = assay: Toxicity in wounded skin area of Balb/c mouse infected with methicillin-resistant Staphylococcus aureus USA300 at 2% administered topically twice daily for 5 consecutive days measured 12 hrs post last dose; assay type: organism-based; conditions: in vivo, topical_or_ocular
Outline: (§1)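 Female Balb/c mice, 8 weeks old, n=5 per group. Intradermal injection of 40 μL of 1.32×10^9 CFU/mL USA300; a wound formed by ~66 h. Treated topically with a 2% suspension in petroleum jelly twice daily for 5 days; the vehicle group served as control. Wounds excised 12 h after the last dose, homogenized in PBS and plated on mannitol salt agar; sites also observed for redness and swelling.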

[3] = target: T1, Ditrans,polycis-undecaprenyl-diphosphate synthase ((2E,6E)-farnesyl-diphosphate specific) (Escherichia coli (strain K12), UniProt P60472); assay: Inhibition of Escherichia coli UPPS using IPP and FPP as substrate preincubated for 30 mins followed by substrate addition measured after 20 mins by malachite green phosphate assay
T1 sequence (P60472 whole entry): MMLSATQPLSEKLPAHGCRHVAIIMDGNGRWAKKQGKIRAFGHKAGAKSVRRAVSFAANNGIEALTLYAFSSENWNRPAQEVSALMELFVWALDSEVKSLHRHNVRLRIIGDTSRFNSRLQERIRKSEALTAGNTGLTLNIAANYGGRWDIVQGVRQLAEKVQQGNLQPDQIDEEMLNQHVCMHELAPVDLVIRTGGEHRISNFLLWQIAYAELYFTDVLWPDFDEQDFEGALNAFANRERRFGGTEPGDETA

Rattus norvegicus [4] = assay: Half life in Sprague-Dawley rat at 2 uM administered as single iv bolus dose by LC-MS/MS analysis; assay type: ADME, organism-based; conditions: in vivo
Outline: (§2)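 Male naïve Sprague-Dawley rats (three animals) received an IV bolus of a 2 μM solution. EDTA-K2 blood was sampled over 12 h post dose. Plasma was protein-precipitated with acetonitrile and quantified by LC/MS/MS. Parameters came from two-compartmental pharmacokinetic analysis.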

[5] = Selectivity index, ratio of toxic concentration for human HRT18 cells to MIC for methicillin-resistant Staphylococcus aureus; assay type: toxicity; conditions: read-out: Selectivity Index
Staphylococcus aureus [6] = assay: Ratio of MBC to MIC for vancomycin-resistant Staphylococcus aureus VRS10; assay type: functional
Outline: (§3)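 MBC/MIC ratio. […] MBC by plating no-growth wells onto tryptic soy agar at 37 °C for at least 18 h; taken as the concentration giving 99.9% growth inhibition.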

Staphylococcus aureus [7] = assay: Potency index, ratio of vancomycin MIC to compound MIC for antibacterial activity against vancomycin-resistant Staphylococcus aureus VRS11a; assay type: functional
Rattus norvegicus [8] = assay: AUC in Sprague-Dawley rat at 2 uM administered as single iv bolus dose by LC-MS/MS analysis; assay type: ADME, organism-based; conditions: in vivo; outline: as §2
Mus musculus [9] = assay: Induction of inflammation in Balb/c mouse infected with methicillin-resistant Staphylococcus aureus USA300 assessed as redness around wounded skin area at 2% administered topically twice daily for 5 consecutive days measured 12 hrs post last dose relative to control; assay type: organism-based; conditions: in vivo, topical_or_ocular; outline: as §1
Staphylococcus aureus [10] = assay: Inhibition of UPPS/UPPP in vancomycin-resistant Staphylococcus aureus VRS10 assessed as potentiation of vancomycin-induced antibacterial activity by measuring fold reduction in vancomycin MIC at 0.5 times MIC preincubated for 30 mins followed by vancomycin addition measured after 20 to 22 hrs by broth microdilution assay relative to control
Outline: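 VRS10 suspension pre-exposed to compound at ½ × MIC for 30 min at room temperature. […] Incubation at 37 °C for 20–22 h before the MIC was read; untreated bacteria served as control.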

Staphylococcus aureus [11] = assay: Bactericidal activity against methicillin resistant vancomycin-resistant Staphylococcus aureus VRS10 up to 18 hrs by broth microdilution assay; assay type: functional; conditions: VRS10, 18 h, read-out: MBC99.9
Staphylococcus aureus [12] = assay: Antibacterial activity against methicillin-resistant Staphylococcus aureus USA300 infected in Caenorhabditis elegans AU37 assessed as reduction in bacterial burden at 20 ug/ml after 18 hrs relative to control; assay type: functional; parameters: scale not given: the % may be the effect or the level left
Outline: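 L4-stage C. elegans AU37 infected on USA300 lawns for 6 h and washed with M9 buffer. 25–30 worms per well exposed to 20 μg/mL for 18 h, in triplicate. Worms then lysed and plated on TSA with 5 μg/mL nalidixic acid for 17 h at 37 °C. CFU per worm expressed as % reduction versus PBS.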

J774 = assay: Cytotoxicity against mouse J774 cells assessed as reduction in cell viability up to 8 ug/ml after 24 hrs by MTS assay; assay type: cell-based; conditions: j774, 24 h
Outline: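 J774 murine macrophages were grown in DMEM with 10% FBS at 37 °C, 5% CO2. Compounds were tested at 8, 16 and 32 μg/mL in triplicate for 24 h, with a DMSO-matched control. MTS was added for 4 h and absorbance read at 490 nm. Viability is given as % of DMSO control (mean ± SD); Student t-test with Holm-Sidak test.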

Staphylococcus aureus [13] = assay: Potency index, ratio of vancomycin MIC to compound MIC for antibacterial activity against vancomycin-resistant Staphylococcus aureus VRS10; assay type: functional
Staphylococcus aureus [14] = assay: Ratio of MBC to MIC for methicillin-resistant Staphylococcus aureus NRS119; assay type: functional; outline: as §3
Staphylococcus aureus [15] = assay: Potency index, ratio of vancomycin MIC to compound MIC for antibacterial activity against vancomycin-resistant Staphylococcus aureus VRS12; assay type: functional
Staphylococcus aureus [16] = assay: Antibacterial activity against methicillin-resistant Staphylococcus aureus NRS123 (USA400) infected in mouse J774 cells at 8 ug/ml after 24 hrs; assay type: functional, organism-based
Outline: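 J774 macrophages grown in DMEM with 10% FBS at 37 °C, 5% CO2. Infected with USA400 at MOI ~100:1 for 1 h, then washed with gentamicin 50 μg/mL. Treated in triplicate wells for 24 h, washed with gentamicin again and lysed with 0.1% Triton X-100. Lysate plated on tryptic soy agar for 18–22 h; CFU/mL counted.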

[17] = target: T2, Farnesyl pyrophosphate synthase (Homo sapiens, UniProt P14324); assay: Inhibition of human FPPS
T2 sequence (P14324 whole entry): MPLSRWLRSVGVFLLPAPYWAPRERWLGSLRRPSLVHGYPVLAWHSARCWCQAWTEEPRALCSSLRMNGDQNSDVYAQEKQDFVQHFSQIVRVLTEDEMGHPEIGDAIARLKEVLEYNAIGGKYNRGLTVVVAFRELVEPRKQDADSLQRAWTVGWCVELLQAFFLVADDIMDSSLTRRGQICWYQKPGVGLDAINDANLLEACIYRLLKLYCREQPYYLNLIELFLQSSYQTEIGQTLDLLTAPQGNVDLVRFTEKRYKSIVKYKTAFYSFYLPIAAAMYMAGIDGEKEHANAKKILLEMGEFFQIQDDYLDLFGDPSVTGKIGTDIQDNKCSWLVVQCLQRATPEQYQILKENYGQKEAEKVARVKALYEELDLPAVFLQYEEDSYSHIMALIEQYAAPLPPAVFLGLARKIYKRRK

[18] = Induction of proton motive force collapse in Escherichia coli inverted membrane vesicle in presence of ATP-driven PMF generation system by ACMA-based fluorescence assay; assay type: functional, cell membranes
Outline: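 E. coli inverted membrane vesicles had proton motive force generated either by ATP or by succinate/O2. PMF collapse was followed as a dose response to give EC50, with CCCP as the reference uncoupler.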

## C/C(=N\NC(=N)N)c1sc(-c2ccc(C#CC3CC3)cc2)nc1C
Staphylococcus aureus [1]
  MBC: 2 µg/mL (≈ 5.93 µM)
Mus musculus [2]
  Activity: Non-Toxic
[3]
  IC50: 38 µM
Rattus norvegicus [4]
  t1/2: 4.43 h
[5]
  selectivity ratio: 7 to 31
Staphylococcus aureus [6]
  Ratio: <=3
Staphylococcus aureus [7]
  Ratio: >100
Rattus norvegicus [8]
  AUC: 690 ng·h/mL
Mus musculus [9]
  Activity: Non-Toxic
Staphylococcus aureus [10]
  fold change (FC): 512
Staphylococcus aureus [11]
  MBC: 4 µg/mL (≈ 11.9 µM)
Staphylococcus aureus [12]
  Activity: 90%
J774
  Activity: Non-Toxic
Staphylococcus aureus [13]
  Ratio: >100
Staphylococcus aureus [14]
  Ratio: <=3
Staphylococcus aureus [15]
  Ratio: 8
Staphylococcus aureus [16]
  Activity: inactive
[17]
  inhibition (INH): Not Active
[18]
  EC50: 24 µM
